Measured values reported in ChEMBL document CHEMBL1649231, “In vitro activities of panduratin A against clinical Staphylococcus strains” (2009).
Values after ≈ are worked out from the molar mass of the structure shown.

Tests used:
Type in all cases: functional
[1] = test system: Staphylococcus simulans; experiment: Antimicrobial activity against methicillin-resistant coagulase-negative Staphylococcus simulans after 24 hrs by broth microdilution method
Outline: (§1)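 Clinical isolates came from blood, body fluids, genital secretions, pus or sputum, identified conventionally or by Vitek. MICs were run by CLSI M7-A6 broth microdilution in Mueller-Hinton broth with 5 × 10^5 CFU/ml inoculum. Agents were twofold serially diluted, starting from 10% DMSO. Drug-free and uninoculated controls were included. Plates were incubated aerobically at 37°C for 24 h; MIC is the lowest concentration giving no visible growth.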

[2] = test system: Staphylococcus haemolyticus; experiment: Antimicrobial activity against methicillin-resistant coagulase-negative Staphylococcus haemolyticus assessed as susceptible isolates after 24 hrs by broth microdilution method
[3] = test system: Staphylococcus epidermidis; experiment: Antimicrobial activity against methicillin-resistant coagulase-negative Staphylococcus epidermidis assessed as intermediate resistant isolates after 24 hrs by broth microdilution method
[4] = test system: Staphylococcus hominis; experiment: Antimicrobial activity against methicillin-resistant coagulase-negative Staphylococcus hominis assessed as resistant isolates after 24 hrs by broth microdilution method
[5] = test system: Staphylococcus hominis; experiment: Bactericidal activity against methicillin-resistant coagulase-negative Staphylococcus hominis after 24 hrs by plate counting method
[6] = test system: Staphylococcus hominis; experiment: Antimicrobial activity against methicillin-susceptible coagulase-negative Staphylococcus hominis assessed as resistant isolates after 24 hrs by broth microdilution method
[7] = test system: Staphylococcus epidermidis; experiment: Antimicrobial activity against methicillin-susceptible coagulase-negative Staphylococcus epidermidis assessed as resistant isolates after 24 hrs by broth microdilution method
[8] = test system: Staphylococcus aureus; experiment: Antimicrobial activity against methicillin-resistant Staphylococcus aureus after 24 hrs by broth microdilution method; outline: as §1
[9] = test system: Staphylococcus simulans; experiment: Bactericidal activity against methicillin-resistant coagulase-negative Staphylococcus simulans after 24 hrs by plate counting method
Outline: (§2)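 Clinical staphylococcal isolates from patient body fluids, blood, genital secretions, pus or sputum; species by conventional methods or Vitek. Twofold dilutions in Mueller-Hinton broth, inoculum 5 × 10^5 CFU/ml, 37°C aerobic 24 h (CLSI M7-A6 microdilution). About 100 μl from each well without visible growth spread on MHA; 37°C 24 h. MBC = lowest concentration giving no growth on agar.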

[10] = test system: Staphylococcus aureus; experiment: Bactericidal activity against methicillin-resistant Staphylococcus aureus after 24 hrs by plate counting method
[11] = test system: Staphylococcus simulans; experiment: Bactericidal activity against methicillin-susceptible coagulase-negative Staphylococcus simulans after 24 hrs by plate counting method; outline: as §2
[12] = test system: Staphylococcus haemolyticus; experiment: Bactericidal activity against methicillin-susceptible coagulase-negative Staphylococcus haemolyticus after 24 hrs by plate counting method; outline: as §2
[13] = test system: Staphylococcus epidermidis; experiment: Antimicrobial activity against methicillin-susceptible coagulase-negative Staphylococcus epidermidis after 24 hrs by broth microdilution method; outline: as §1
[14] = test system: Mammaliicoccus sciuri; experiment: Antimicrobial activity against methicillin-resistant coagulase-negative Staphylococcus sciuri assessed as intermediate resistant isolates after 24 hrs by broth microdilution method
[15] = test system: Staphylococcus hominis; experiment: Antimicrobial activity against methicillin-susceptible coagulase-negative Staphylococcus hominis after 24 hrs by broth microdilution method; outline: as §1
[16] = test system: Staphylococcus haemolyticus; experiment: Antimicrobial activity against methicillin-resistant coagulase-negative Staphylococcus haemolyticus assessed as resistant isolates after 24 hrs by broth microdilution method
[17] = test system: Mammaliicoccus sciuri; experiment: Bactericidal activity against methicillin-resistant coagulase-negative Staphylococcus sciuri after 24 hrs by plate counting method; outline: as §2
[18] = test system: Staphylococcus simulans; experiment: Antimicrobial activity against methicillin-resistant coagulase-negative Staphylococcus simulans assessed as resistant isolates after 24 hrs by broth microdilution method
[19] = test system: Staphylococcus hominis; experiment: Antimicrobial activity against methicillin-resistant coagulase-negative Staphylococcus hominis assessed as intermediate resistant isolates after 24 hrs by broth microdilution method
[20] = test system: Staphylococcus haemolyticus; experiment: Antimicrobial activity against methicillin-susceptible coagulase-negative Staphylococcus haemolyticus assessed as resistant isolates after 24 hrs by broth microdilution method
[21] = Staphylococcus haemolyticus, 24 h

Molecule	MIC50 [1] [µg/mL]	MIC90 [1] [µg/mL]	Activity [2] [%]	Activity [3] [%]	Activity [4] [%]	MBC50 [5] [µg/mL]	Activity [6] [%]	Activity [7] [%]	MIC50 [8] [µg/mL]	MIC90 [8] [µg/mL]	MBC50 [9] [µg/mL]	MBC50 [11] [µg/mL]	MBC50 [12] [µg/mL]	MIC50 [13] [µg/mL]	MIC90 [13] [µg/mL]	Activity [14] [%]	MIC50 [15] [µg/mL]	MIC90 [15] [µg/mL]	Activity [16] [%]	MBC50 [17] [µg/mL]	also measured
CC[C@H]1OC(=O)[C@H](C)[C@@H](O[C@H]2C[C@@](C)(OC)[C@@H](O)[C@H](C)O2)[C@H](C)[C@@H](O[C@@H]2O[C@H](C)C[C@H](N(C)C)[C@H]2O)[C@](C)(O)C[C@@H](C)C(=O)[C@H](C)[C@@H](O)[C@]1(C)O [ERYTHROMYCIN]	16 (≈ 21.8 µM)	32 (≈ 43.6 µM)	11	15	74	32 (≈ 43.6 µM)	27	27	32 (≈ 43.6 µM)	64 (≈ 87.2 µM)	32 (≈ 43.6 µM)	2 (≈ 2.73 µM)	2 (≈ 2.73 µM)	0.5 (≈ 0.681 µM)	16 (≈ 21.8 µM)	15	0.5 (≈ 0.681 µM)	16 (≈ 21.8 µM)	74	32 (≈ 43.6 µM)	MBC ([5]; Staphylococcus hominis, 24 h): 1 µg/mL (≈ 1.36 µM); MBC ([9]; Staphylococcus simulans, 24 h): 1 µg/mL (≈ 1.36 µM); MBC ([10]; Staphylococcus aureus, 24 h): 32 µg/mL (≈ 43.6 µM); MBC ([11]; Staphylococcus simulans, 24 h): 1 µg/mL (≈ 1.36 µM); MBC [12, 21]: 1 µg/mL (≈ 1.36 µM); MIC [13]: 0.5 µg/mL (≈ 0.681 µM); MIC [15]: 0.5 µg/mL (≈ 0.681 µM); MBC ([17]; Mammaliicoccus sciuri, 24 h): 1 µg/mL (≈ 1.36 µM); Activity [18]: 74%; Activity [19]: 15%; Activity [20]: 27%
C[C@H]1COc2c(N3CCN(C)CC3)c(F)cc3c(=O)c(C(=O)O)cn1c23.C[C@H]1COc2c(N3CCN(C)CC3)c(F)cc3c(=O)c(C(=O)O)cn1c23.O [LEVOFLOXACIN]	0.25	4	26	15	59	4	4	4	8	128	4	1	1	0.25	0.5	15	0.25	0.5	59	4	MIC [1]: 0.25 µg/mL; MBC90 [5]: 16 µg/mL; MBC ([5]; Staphylococcus hominis, 24 h): 0.5 µg/mL; MBC90 [9]: 16 µg/mL; MBC ([9]; Staphylococcus simulans, 24 h): 0.5 µg/mL; MBC50 [10]: 16 µg/mL; MBC90 [10]: 512 µg/mL; MBC ([10]; Staphylococcus aureus, 24 h): 0.5 µg/mL; MBC90 [11]: 4 µg/mL; MBC ([11]; Staphylococcus simulans, 24 h): 0.5 µg/mL; MBC90 [12]: 4 µg/mL; MBC [12, 21]: 0.5 µg/mL; MIC [13]: 0.25 µg/mL; MIC [15]: 0.25 µg/mL; MBC90 [17]: 16 µg/mL; MBC ([17]; Mammaliicoccus sciuri, 24 h): 0.5 µg/mL; Activity [18]: 59%; Activity [19]: 15%; Activity [20]: 4%
CN(C)[C@@H]1C(O)=C(C(N)=O)C(=O)[C@@]2(O)C(O)=C3C(=O)c4c(O)cccc4[C@@](C)(O)[C@H]3C[C@@H]12 [TETRACYCLINE]	1 (≈ 2.25 µM)	64 (≈ 144 µM)	18	7	75	4 (≈ 9 µM)	12	12	16 (≈ 36 µM)	32 (≈ 72 µM)	4 (≈ 9 µM)	8 (≈ 18 µM)	8 (≈ 18 µM)	0.5 (≈ 1.13 µM)	32 (≈ 72 µM)	7	0.5 (≈ 1.13 µM)	32 (≈ 72 µM)	75	4 (≈ 9 µM)	MBC ([5]; Staphylococcus hominis, 24 h): 0.5 µg/mL (≈ 1.13 µM); MBC ([9]; Staphylococcus simulans, 24 h): 0.5 µg/mL (≈ 1.13 µM); MBC50 [10]: 64 µg/mL (≈ 144 µM); MBC90 [10]: 512 µg/mL (≈ 1150 µM); MBC ([10]; Staphylococcus aureus, 24 h): 2 µg/mL (≈ 4.5 µM); MBC90 [11]: 128 µg/mL (≈ 288 µM); MBC ([11]; Staphylococcus simulans, 24 h): 1 µg/mL (≈ 2.25 µM); MBC90 [12]: 128 µg/mL (≈ 288 µM); MBC [12, 21]: 1 µg/mL (≈ 2.25 µM); MIC [13]: 0.5 µg/mL (≈ 1.13 µM); MIC [15]: 0.5 µg/mL (≈ 1.13 µM); MBC ([17]; Mammaliicoccus sciuri, 24 h): 0.5 µg/mL (≈ 1.13 µM); Activity [18]: 75%; Activity [19]: 7%; Activity [20]: 12%
CN[C@H](CC(C)C)C(=O)N[C@H]1C(=O)N[C@@H](CC(N)=O)C(=O)N[C@H]2C(=O)N[C@H]3C(=O)N[C@H](C(=O)N[C@H](C(=O)O)c4cc(O)cc(O)c4-c4cc3ccc4O)[C@H](O)c3ccc(c(Cl)c3)Oc3cc2cc(c3O[C@@H]2O[C@H](CO)[C@@H](O)[C@H](O)[C@H]2O[C@H]2C[C@](C)(N)[C@H](O)[C@H](C)O2)Oc2ccc(cc2Cl)[C@H]1O [VANCOMYCIN]	0.125 (≈ 0.0863 µM)	2 (≈ 1.38 µM)	100	0	0	2 (≈ 1.38 µM)	0	0	0.5 (≈ 0.345 µM)	0.5 (≈ 0.345 µM)	2 (≈ 1.38 µM)	1 (≈ 0.69 µM)	1 (≈ 0.69 µM)	0.25 (≈ 0.173 µM)	1 (≈ 0.69 µM)	0	0.25 (≈ 0.173 µM)	1 (≈ 0.69 µM)	0	2 (≈ 1.38 µM)	MIC [1]: 0.125 µg/mL (≈ 0.0863 µM); MBC90 [5]: 4 µg/mL (≈ 2.76 µM); MBC ([5]; Staphylococcus hominis, 24 h): 0.5 µg/mL (≈ 0.345 µM); MBC90 [9]: 4 µg/mL (≈ 2.76 µM); MBC ([9]; Staphylococcus simulans, 24 h): 0.5 µg/mL (≈ 0.345 µM); MBC50 [10]: 1 µg/mL (≈ 0.69 µM); MBC90 [10]: 2 µg/mL (≈ 1.38 µM); MBC ([10]; Staphylococcus aureus, 24 h): 0.5 µg/mL (≈ 0.345 µM); MBC90 [11]: 4 µg/mL (≈ 2.76 µM); MBC ([11]; Staphylococcus simulans, 24 h): 0.125 µg/mL (≈ 0.0863 µM); MBC90 [12]: 4 µg/mL (≈ 2.76 µM); MBC [12, 21]: 0.125 µg/mL (≈ 0.0863 µM); MBC90 [17]: 4 µg/mL (≈ 2.76 µM); MBC ([17]; Mammaliicoccus sciuri, 24 h): 0.5 µg/mL (≈ 0.345 µM); Activity [18]: 0%; Activity [19]: 0%; Activity [20]: 0%
GENTAMICIN	8	64	45	7	48	8	27	27	32	64	8	1	1	0.125	32	7	0.125	32	48	8	MBC [5]: 0.25 µg/mL; MBC90 [5]: 128 µg/mL; MBC [9]: 0.25 µg/mL; MBC90 [9]: 128 µg/mL; MBC [10]: 2 µg/mL; MBC50 [10]: 64 µg/mL; MBC90 [10]: 128 µg/mL; MBC [11]: 0.25 µg/mL; MBC90 [11]: 64 µg/mL; MBC [12]: 0.25 µg/mL; MBC90 [12]: 64 µg/mL; MBC [17]: 0.25 µg/mL; MBC90 [17]: 128 µg/mL; Activity [18]: 48%; Activity [19]: 7%; Activity [20]: 27%
